Assay results as given in ChEMBL document CHEMBL1153616, “Synthesis and antiviral activity of new pyrazole and thiazole derivatives” (Eur J Med Chem, 2009).
≈ marks a conversion by molar mass, not a printed value. Calls of active or inactive are those of the source. No cut-off for these calls is given here.

How the values were obtained:
[1] = Cytotoxicity against HEL cells assessed as minimum cytotoxic concentration required to cause microscopically detectable alteration in normal cell morphology; type: cell-based; settings: human
How it was run: (§1)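 Run in parallel with antiviral assays on uninfected cell cultures; test compounds from 10 mg/ml DMSO stocks in serial dilution. Value is minimum cytotoxic concentration (MCC) producing microscopically detectable alteration of normal cell morphology.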

Human alphaherpesvirus 2 = experiment: Antiviral activity against HSV2 G infected in human HEL cells assessed as inhibition of virus-induced cytopathicity after 3 days; type: functional, organism-based; settings: Human alphaherpesvirus 2, strain G, 72 h
How it was run: (§2)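 Confluent cell monolayers infected with 100 CCID50 virus; after 2 h adsorption at 37 °C, virus removed and serial compound dilutions added (DMSO stocks 10 mg/ml). Incubated 37 °C for 3 days until complete CPE in untreated virus control. EC50 = concentration protecting 50% of infected cells from viral cytopathogenicity; ">" marks highest concentration tested.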

Vaccinia virus [2] = experiment: Antiviral activity against Vaccinia virus infected in human HEL cells assessed as inhibition of virus-induced cytopathicity after 3 days; type: functional, organism-based; settings: Orthopoxvirus vaccinia, 72 h
[3] = tested on: Vesicular stomatitis virus; experiment: Antiviral activity against Vesicular stomatitis virus infected in human HEL cells assessed as inhibition of virus-induced cytopathicity after 3 days; type: functional, organism-based; settings: 72 h
Human alphaherpesvirus 1 [4] = experiment: Antiviral activity against thymidine kinase-deficient ACV-resistant HSV1 KOS infected in human HEL cells assessed as inhibition of virus-induced cytopathicity after 3 days; type: functional, organism-based; settings: Human alphaherpesvirus 1, KOS, 72 h
[5] = Cytotoxicity against human HeLa cells assessed as minimum cytotoxic concentration required to cause microscopically detectable alteration in normal cell morphology; type: cell-based; how it was run: as §1
[6] = tested on: Vesicular stomatitis virus; experiment: Antiviral activity against Vesicular stomatitis virus infected in human HeLa cells assessed as inhibition of virus-induced cytopathicity after 3 days; type: functional, organism-based; settings: 72 h
Human alphaherpesvirus 1 [7] = experiment: Antiviral activity against HSV1 KOS infected in human HEL cells assessed as inhibition of virus-induced cytopathicity after 3 days; type: functional, organism-based; settings: Human alphaherpesvirus 1, KOS, 72 h
Coxsackievirus B4 [8] = experiment: Antiviral activity against Coxsackievirus B4 infected in human HeLa cells assessed as inhibition of virus-induced cytopathicity after 3 days; type: functional, organism-based; settings: Enterovirus B, 72 h
How it was run: (§3)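 Confluent cell monolayers infected with 100 CCID50 virus; after 2 h adsorption at 37 °C, virus removed and serial compound dilutions added (DMSO stocks 10 mg/ml). Incubated 37 °C for 3 days until complete CPE in untreated virus control.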

[9] = tested on: Respiratory syncytial virus; experiment: Antiviral activity against RSV infected in human HeLa cells assessed as inhibition of virus-induced cytopathicity after 3 days; type: functional, organism-based; settings: 72 h; how it was run: as §2
[10] = Cytotoxicity against african green monkey Vero cells assessed as minimum cytotoxic concentration required to cause microscopically detectable alteration in normal cell morphology; type: cell-based; settings: chlorocebus sabaeus; how it was run: as §1
Human respirovirus 3 = experiment: Antiviral activity against Parainfluenza virus type 3 infected in african green monkey Vero cells assessed as inhibition of virus-induced cytopathicity after 3 days; type: functional, organism-based; settings: Human respirovirus 3, Vero, 72 h; how it was run: as §2
[11] = tested on: Mammalian orthoreovirus 1; experiment: Antiviral activity against Reovirus 1 infected in african green monkey Vero cells assessed as inhibition of virus-induced cytopathicity after 3 days; type: functional, organism-based; settings: Mammalian orthoreovirus 1, Vero, 72 h; how it was run: as §2
Sindbis virus = experiment: Antiviral activity against Sindbis virus infected in african green monkey Vero cells assessed as inhibition of virus-induced cytopathicity after 3 days postinfection; type: functional, organism-based; settings: 72 h; how it was run: as §2
Coxsackievirus B4 [12] = experiment: Antiviral activity against Coxsackievirus B4 infected in african green monkey Vero cells assessed as inhibition of virus-induced cytopathicity after 3 days; type: functional, organism-based; settings: Enterovirus B, 72 h; how it was run: as §2
Punta Toro virus = experiment: Antiviral activity against Punta Toro virus infected in african green monkey Vero cells assessed as inhibition of virus-induced cytopathicity after 3 days; type: functional, organism-based; settings: 72 h; how it was run: as §3
[13] = Selectivity index, ratio of MCC for human HEL cells to EC50 for sVaccinia virus; type: toxicity, cell-based
How it was run: (§4)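 The ratio was MCC/EC50. MCC was the minimum concentration causing microscopically visible change in normal morphology of uninfected HEL, HeLa or Vero cells, scored in parallel with the antiviral test. EC50 came from the CPE assay: 100 CCID50 infection, 2 h adsorption at 37 °C, serial compound dilutions, and 3 days at 37 °C. It was the concentration protecting 50% of cells from virus-induced CPE.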

[14] = Selectivity index, ratio of MCC for african green monkey Vero cells to EC50 for Reovirus 1; type: toxicity, cell-based; settings: read-out: Selectivity Index; how it was run: as §4
[15] = Selectivity index, ratio of MCC for african green monkey Vero cells to EC50 for Sindbis virus; type: toxicity, cell-based; settings: read-out: Selectivity Index; how it was run: as §4
[16] = Selectivity index, ratio of MCC for african green monkey Vero cells to EC50 for Coxsackievirus B4; type: toxicity, cell-based; settings: read-out: Selectivity Index; how it was run: as §4
[17] = Selectivity index, ratio of MCC for african green monkey Vero cells to EC50 for Punta Toro virus; type: toxicity, cell-based; settings: read-out: Selectivity Index; how it was run: as §4
Vaccinia virus [18] = experiment: Antiviral activity against Vaccinia virus Lister; type: functional, organism-based
Vaccinia virus [19] = experiment: Antiviral activity against Vaccinia virus Western Reserve; type: functional, organism-based; settings: Orthopoxvirus vaccinia
Vaccinia virus [20] = experiment: Antiviral activity against Vaccinia virus Copenhagen; type: functional, organism-based; settings: Orthopoxvirus vaccinia
Cowpox virus = experiment: Antiviral activity against Cowpox virus Brighton; type: functional, organism-based; settings: Cowpox virus (Brighton Red)

SMILES: CC(=O)N1N=C(c2ccc(Cl)cc2)CC1c1ccc(OCc2ccccc2)cc1 (stereo not given)
- MCC [1]: 100 µg/mL
- EC50 (Human alphaherpesvirus 2): > 20 µg/mL
- EC50 (Vaccinia virus [2]): 7 µg/mL (≈ 17.3 µM)
- EC50 [3]: > 20 µg/mL
- EC50 (Human alphaherpesvirus 1 [4]): > 20 µg/mL
- MCC [5]: ≥ 20 µg/mL
- EC50 [6]: > 20 µg/mL
- EC50 (Human alphaherpesvirus 1 [7]): > 20 µg/mL
- EC50 (Coxsackievirus B4 [8]): > 20 µg/mL
- EC50 [9]: > 20 µg/mL
- MCC [10]: 20 µg/mL
- EC50 (Human respirovirus 3): > 4 µg/mL
- EC50 [11]: > 4 µg/mL
- EC50 (Sindbis virus): > 4 µg/mL
- EC50 (Coxsackievirus B4 [12]): > 4 µg/mL
- EC50 (Punta Toro virus): > 4 µg/mL
- selectivity ratio [13]: 3.6
- selectivity ratio [14]: 5
- selectivity ratio [15]: 5
- selectivity ratio [16]: 5
- selectivity ratio [17]: 5
- Activity (Vaccinia virus [18]): inactive
- Activity (Vaccinia virus [19]): inactive
- Activity (Vaccinia virus [20]): inactive
- Activity (Cowpox virus): inactive
